Results reported in ChEMBL document CHEMBL2021927, “Synthesis and evaluation of the cytotoxicities of tetraindoles: observation that the 5-hydroxy tetraindole (SK228) induces G₂ arrest and apoptosis in human breast cancer cells” (J Med Chem, 2012).

Experiments:
Detroit 551 [1] = assay: Selectivity ratio of IC50 for human Detroit 551 cells to IC50 for human A549 cells
Detroit 551 [2] = assay: Selectivity ratio of IC50 for human Detroit 551 cells to IC50 for human U87MG cells
MCF7 [3] = assay: Ratio of IC50 for 3,3'-diindolylmethane to compound for human MCF7 cells after 48 hrs by MTT assay; type: functional
MDA-MB-468 [4] = assay: Selectivity ratio of IC50 for human Detroit 551 cells to IC50 for human MDA-MB-468 cells
MCF7 [5] = assay: Ratio of IC50 for cyclic tetramer to compound for human MCF7 cells after 48 hrs by MTT assay; type: functional
Detroit 551 [6] = assay: Growth inhibition of human Detroit 551 cells after 48 hrs by MTT assay; type: cell-based; details: Detroit 551, 48 h
MDA-MB-231 [7] = assay: Ratio of IC50 for cyclic tetramer to compound for human MDA-MB-231 cells after 48 hrs by MTT assay; type: functional
[8] = Selectivity ratio of IC50 for human MT10 cells to IC50 for human U87MG cells; type: ADME, cell-based, U-87MG ATCC; details: MT10 cells and U87MG cells, read-out: Ratio IC50
Summary of the method: (§1)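 Ratio of the IC50 in normal M10 cells to the IC50 in each cancer line. […] The paper reports the fold difference as the normal-cell to tumour-cell IC50 ratio.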

MDA-MB-231 [9] = assay: Induction of apoptosis in human MDA-MB-231 cells assessed as increase in late apoptotic cells at 0.4 uM by annexinV propidium iodide staining-based flow cytometric analysis; type: functional, cell-based; details: TDE = time-dependent effect
Summary of the method: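 MDA-MB-231 cells treated with 0.4 μM, washed twice in PBS and stained with annexin V-FITC/propidium iodide. Populations scored as viable (both negative), early apoptotic (annexin V positive, PI negative) or late apoptotic/dead (both positive).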

SW480 = assay: Growth inhibition of human SW480 cells after 48 hrs by MTT assay; type: functional, cell-based; details: SW480, 48 h
[10] = Growth inhibition of human M10 cells after 48 hrs by MTT assay; type: cell-based; details: M10, 48 h
MDA-MB-361 [11] = assay: Growth inhibition of human MDA-MB-361 cells after 48 hrs by MTT assay; type: functional, cell-based; details: MDA-MB-361, 48 h
MCF7 [12] = assay: Selectivity ratio of IC50 for human Detroit 551 cells to IC50 for human MCF7 cells
MDA-MB-231 [13] = assay: Growth inhibition of human MDA-MB-231 cells after 48 hrs by MTT assay; type: functional, cell-based
MDA-MB-231 [14] = assay: Selectivity ratio of IC50 for human Detroit 551 cells to IC50 for human MDA-MB-231 cells
MCF7 [15] = assay: Selectivity ratio of IC50 for human MT10 cells to IC50 for human MCF7 cells; summary of the method: as §1
[16] = Growth inhibition of human Detroit 551 cells at 20 uM after 48 hrs by MTT assay; type: cell-based; details: read-out: GI
Summary of the method: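 MTT viability assay with 48 h exposure at a single 20 μM concentration. Result given as percent inhibition of cell growth; n = 3.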

MDA-MB-361 [17] = assay: Selectivity ratio of IC50 for human Detroit 551 cells to IC50 for human MDA-MB-361 cells
MDA-MB-231 [18] = assay: Cell cycle arrest in human MDA-MB-231 cells at accumulation at subG1 phase at 0.8 uM after 48 hrs by propidium iodide staining-based flow cytometric analysis (reference value: 3%); type: functional
MDA-MB-468 [19] = assay: Selectivity ratio of IC50 for human MT10 cells to IC50 for human MDA-MB-468 cells; summary of the method: as §1

## Oc1ccc2[nH]cc(C(c3ccc(C(c4c[nH]c5ccc(O)cc45)c4c[nH]c5ccc(O)cc45)cc3)c3c[nH]c4ccc(O)cc34)c2c1
Detroit 551 [1]
  Ratio IC50: > 6.9
Detroit 551 [2]
  Ratio IC50: > 7.3
MCF7 [3]
  Ratio IC50: 57
MDA-MB-468 [4]
  Ratio IC50: > 24
MCF7 [5]
  Ratio IC50: 2
Detroit 551 [6]
  IC50: > 20000 nM
MDA-MB-231 [7]
  Ratio IC50: 2
[8]
  selectivity ratio: 2
MDA-MB-231 [9]
  Activity: tde
SW480
  IC50: 370 nM
[10]
  IC50: 5810 nM
MDA-MB-361 [11]
  IC50: 2070 nM
MCF7 [12]
  Ratio IC50: > 22.7
MDA-MB-231 [13]
  inhibition: Dose-dependent effect
MDA-MB-231 [13]; MDA-MB-231, 48 h
  IC50: 450 nM
MDA-MB-231 [14]
  Ratio IC50: > 44
MCF7 [15]
  Ratio IC50: 6.6
[16]
  inhibition at 48 h, 20 µM: 47%
MDA-MB-361 [17]
  Ratio IC50: > 9.7
MDA-MB-231 [18]
  Activity: 21%
MDA-MB-468 [19]
  Ratio IC50: 7
